Here are results for 1 molecule from ChEMBL document CHEMBL1949528, “New inhibitor of 3-phosphoinositide dependent protein kinase-1 identified from virtual screening” (Bioorg Med Chem Lett, 2012).

pIC50: −log10 of the molar value.

One test concerns LOX IMVI. Nature of the test: Growth inhibition of human LOXIMVI cells after 48 hrs by sulforhodamine B assay. Type of test: functional. The method, boiled down: (§1)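 Run in the NCI-DTP 60-cell-line screen. Cells were exposed for 48 h to at least five 10-fold dilutions (0.01 to 100 μM). Cell growth was estimated by sulforhodamine B protein staining. Percentage growth at each level was taken from absorbances at time zero (Tz), of the untreated control (C) and of treated cells (Ti), as [(Ti-Tz)/(C-Tz)]*100.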
(The SRB assay estimates cell density from bound dye.)

Test [1] concerns the target T1, 3-phosphoinositide-dependent protein kinase 1 (Homo sapiens, UniProt O15530).
T1 sequence (O15530 whole entry): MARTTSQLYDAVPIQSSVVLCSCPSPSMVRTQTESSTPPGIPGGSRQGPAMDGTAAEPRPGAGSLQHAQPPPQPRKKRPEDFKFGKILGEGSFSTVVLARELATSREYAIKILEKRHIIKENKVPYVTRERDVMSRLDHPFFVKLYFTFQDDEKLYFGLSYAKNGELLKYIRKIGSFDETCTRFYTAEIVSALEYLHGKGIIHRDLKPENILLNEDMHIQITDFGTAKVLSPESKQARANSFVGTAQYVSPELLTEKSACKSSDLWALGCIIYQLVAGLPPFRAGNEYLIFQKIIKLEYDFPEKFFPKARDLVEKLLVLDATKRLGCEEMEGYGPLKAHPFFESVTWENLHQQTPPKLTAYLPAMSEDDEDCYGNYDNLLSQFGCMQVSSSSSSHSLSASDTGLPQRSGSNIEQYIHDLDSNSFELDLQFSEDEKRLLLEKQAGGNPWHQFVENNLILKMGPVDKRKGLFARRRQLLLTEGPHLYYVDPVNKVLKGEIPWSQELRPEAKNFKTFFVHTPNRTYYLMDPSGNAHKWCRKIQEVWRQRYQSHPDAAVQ
The experiment in a line: Inhibition of recombinant PDK1 using P2925 peptide as substrate by fluorescence polarization assay. The gist of the method: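 A fluorescence polarization kit assay. Recombinant PDK1 phosphorylates the substrate peptide with DMSO or inhibitor present. The phosphopeptide formed competes with a fluorescein-labeled phosphopeptide tracer for an anti-phosphothreonine antibody, and polarization is then read on a plate reader. A standard reference inhibitor was run alongside.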
(In general: In fluorescence polarisation assays a small probe gives low polarisation when free and higher when bound to something large.)

A further test has as its system PC-3. Nature of the test: Growth inhibition of human PC3 cells after 48 hrs by sulforhodamine B assay. The format is functional. The conditions noted are these: PC-3, 48 h. The gist of the method:
as §1

Test [2] has as its system Hs-578T. The experiment in a line: Growth inhibition of human Hs578T cells at 10 uM after 48 hrs by sulforhodamine B assay. The settings on record: read-out: GI. The format is functional. The gist of the method: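 A single-concentration NCI-DTP test at 10 μM, run two times. After 48 h exposure, growth was read by sulforhodamine B staining and expressed as percentage growth, [(Ti-Tz)/(C-Tz)]*100, against time-zero and untreated-control absorbances. Growth inhibition is reported as 100 minus percentage growth.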

The next test deals with SF-268. Nature of the test: Growth inhibition of human SF268 cells after 48 hrs by sulforhodamine B assay. Type of test: functional. The conditions noted are these: SF-268, 48 h. The gist of the method: as §1
The test system of the next test is OVCAR-3. Nature of the test: Growth inhibition of human OVCAR3 cells after 48 hrs by sulforhodamine B assay. Type of test: functional. The settings on record: OVCAR-3, 48 h. The method, boiled down:
as §1

Another test has as its system KM12. The experiment in a line: Growth inhibition of human KM12 cells after 48 hrs by sulforhodamine B assay. The format is functional. The conditions noted are these: KM12, 48 h. The method, boiled down: as §1
The subject of test [3] is Hs-578T. Nature of the test: Growth inhibition of human Hs578T cells after 48 hrs by sulforhodamine B assay. Type of test: functional. The gist of the method: as §1
For a further test, the system named is RXF 393. The experiment in a line: Growth inhibition of human RXF393 cells after 48 hrs by sulforhodamine B assay. The format is functional. The conditions noted are these: RXF 393, 48 h. The method, boiled down: as §1
The subject of another test is RPMI-8226. The experiment in a line: Growth inhibition of human RPMI8226 cells after 48 hrs by sulforhodamine B assay. Type of test: functional. The settings on record: RPMI-8226, 48 h. The gist of the method: as §1
For another test, the system named is SF-295. The experiment in a line: Growth inhibition of human SF295 cells after 48 hrs by sulforhodamine B assay. The conditions noted are these: SF-295, 48 h. The format is functional. The method, boiled down:
as §1

A further test relates to HOP-92. Nature of the test: Growth inhibition of human HOP92 cells after 48 hrs by sulforhodamine B assay. Type of test: functional. The settings on record: HOP-92, 48 h. The method, boiled down:
as §1

In a further test the test system is DU-145. Nature of the test: Growth inhibition of human DU145 cells after 48 hrs by sulforhodamine B assay. The format is functional. The settings on record: DU-145, 48 h. The gist of the method:
as §1

The next test concerns U-251. The experiment in a line: Growth inhibition of human U251 cells after 48 hrs by sulforhodamine B assay. Type of test: functional. The settings on record: U-251, 48 h. The method, boiled down: as §1

One may read the GI50 as the concentration that inhibits growth by half. High values mean less potent growth inhibition, low ones more potent growth inhibition. The pIC50 is the IC50 on a negative log10 scale, so that one unit is a factor of ten.

For `CCOC(=O)c1ccc(Nc2cc(C)nc(Nc3ccc(C(=O)OCC)cc3)n2)cc1`, the GI50 with LOX IMVI was 7.24 µM; with PC-3 it was 6.02 µM; with SF-268, 3.8 µM; in the test on OVCAR-3, 2.02 µM; in the test with KM12, 3.62 µM; in the test with Hs-578T [3], under 10 µM. The GI50 came to 5.05 µM in the test with RXF 393; 3.54 µM with RPMI-8226; 8.64 µM in the test with SF-295; 3.25 µM in the test on HOP-92; 5.39 µM in the test with DU-145; 9.88 µM in the test on U-251. Also, the pIC50 in [1] was 6.70. The inhibition of growth at 10 µM in the test on Hs-578T [2] is 67%.
